Consider two compounds from ChEMBL document CHEMBL4038330, “Discovery of Potent Orally Active Protease-Activated Receptor 1 (PAR1) Antagonists Based on Andrographolide” (J Med Chem, 2017).

SMILES strings stand for the structures.

Series [1] has as its system Plasma. In words: Drug metabolism in Wistar rat plasma assessed as [M0-2H] metabolite formation at 10 mg/kg, po administered as single dose measured at 3 hrs post dose by LC-HRMS analysis. It counts as ADME, organism-based. The note with it: in vivo. The method in brief:
(§1)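 Rats dosed orally at 10 mg/kg or 5 mg/kg. Plasma taken at 3.0 h after dosing. Parent and metabolites detected by extracted ion chromatograms.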

Series [2] has as its system Plasma. In words: Drug metabolism in Wistar rat plasma assessed as [M0-CH2] metabolite formation at 10 mg/kg, po administered as single dose measured at 3 hrs post dose by LC-HRMS analysis. Type of series: ADME, organism-based. Particulars: in vivo. The method in brief: as §1
For series [3], the system named is Plasma. In words: Drug metabolism in Wistar rat plasma assessed as [M0+H2O] metabolite formation at 10 mg/kg, po administered as single dose measured at 3 hrs post dose by LC-HRMS analysis. The note with it: in vivo. Type of series: ADME, organism-based. The gist of the method:
as §1

In series [4] the test system is Plasma. In words: Drug metabolism in Wistar rat plasma assessed as [M0-CH2+O] metabolite formation at 10 mg/kg, po administered as single dose measured at 3 hrs post dose by LC-HRMS analysis. It counts as ADME, organism-based. The note with it: in vivo. The gist of the method: as §1
For series [5], the system named is Plasma. In words: Drug metabolism in Wistar rat plasma assessed as (1S,2S,4aS,5S,6R,8aR)-1-((E)-2-(5-(3-Fluorophenyl)pyridin-2-yl)vinyl)-6-hydroxy-5,8a-dimethyloctahydro-1H-spiro[naphthalene-2,2'-oxirane]-5-carboxylic acid metabolite formation at 10 mg/kg, po administered as single dose measured at 3 hrs post dose by LC-HRMS analysis. Type of series: ADME, organism-based. Particulars: in vivo. The method in brief:
as §1

Series [6] has as its system Plasma. In words: Stability in Wistar rat assessed as parent compound level in plasma at 10 mg/kg, po administered as single dose measured at 3 hrs post dose by LC-HRMS analysis. Type of series: ADME, organism-based. The note with it: in vivo. The method in brief:
as §1

The subject of series [7] is Plasma. In words: Drug metabolism in Wistar rat plasma assessed as [M0+O] metabolite formation at 10 mg/kg, po administered as single dose measured at 3 hrs post dose by LC-HRMS analysis. Type of series: ADME, organism-based. The note with it: in vivo. The gist of the method:
as §1

For series [8], the target named is T1, Proteinase-activated receptor 1 (Homo sapiens, UniProt P25116).
T1 sequence (P25116 whole entry): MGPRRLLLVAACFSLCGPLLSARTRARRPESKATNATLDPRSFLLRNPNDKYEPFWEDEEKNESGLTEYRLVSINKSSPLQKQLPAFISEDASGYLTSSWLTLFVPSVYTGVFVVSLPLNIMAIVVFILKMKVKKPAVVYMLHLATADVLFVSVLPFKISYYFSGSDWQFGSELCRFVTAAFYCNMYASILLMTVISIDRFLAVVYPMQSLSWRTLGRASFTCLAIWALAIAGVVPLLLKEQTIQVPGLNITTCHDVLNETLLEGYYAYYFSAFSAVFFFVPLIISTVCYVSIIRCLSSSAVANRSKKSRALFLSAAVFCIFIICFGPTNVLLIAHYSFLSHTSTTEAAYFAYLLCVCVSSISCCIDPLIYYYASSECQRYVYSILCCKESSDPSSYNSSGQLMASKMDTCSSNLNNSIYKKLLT
Briefly: Antagonist activity at human PAR1 expressed in HEK293 cells co-expressing Galpha15 assessed as inhibition of haTRAP-induced calcium mobilization preincubated for 15 mins followed by haTRAP addition by calcium-4 dye based FLIPR assay. It counts as functional, cell-based.

Series [9] relates to Plasma. Briefly: Drug metabolism in Wistar rat plasma assessed as [M1-2H+O] metabolite formation at 10 mg/kg, po administered as single dose measured at 3 hrs post dose by LC-HRMS analysis. Type of series: ADME, organism-based. Particulars: in vivo. The method in brief: as §1
Series [10] relates to Plasma. In words: Drug metabolism in Wistar rat plasma assessed as [M1-2H] metabolite formation at 10 mg/kg, po administered as single dose measured at 3 hrs post dose by LC-HRMS analysis. Type of series: ADME, organism-based. Particulars: in vivo. The gist of the method: as §1
The nature of series [11]: AUC (0 to infinity) in Wistar rat plasma at 10 mg/kg, po administered as single dose administered as single dose at 3 hrs post dose by LC-MS/MS analysis. It counts as ADME, organism-based. Further details: dose 10 mg/kg, route oral, time infinity.
In series [12] the test system is Plasma. In words: Drug metabolism in Wistar rat plasma assessed as [M1-CH2-2H] metabolite formation at 10 mg/kg, po administered as single dose measured at 3 hrs post dose by LC-HRMS analysis. Particulars: in vivo. Type of series: ADME, organism-based. The method in brief: as §1
The next series relates to Rattus norvegicus. Briefly: AUC (0 to infinity) in Wistar rat assessed as (1S,2S,4aS,5S,6R,8aR)-1-((E)-2-(5-(3-Fluorophenyl)pyridin-2-yl)vinyl)-6-hydroxy-5,8a-dimethyloctahydro-1H-spiro[naphthalene-2,2'-oxirane]-5-carboxylic acid level in plasma at 10 mg/kg, po administered as single dose at 3 hrs post dose by LC-MS/MS analysis. Further details: dose 10 mg/kg, route oral, time infinity. Particulars: in vivo. Type of series: ADME, organism-based.

The test system of series [13] is Plasma. In words: Drug metabolism in Wistar rat plasma assessed as [M1+O] metabolite formation at 10 mg/kg, po administered as single dose measured at 3 hrs post dose by LC-HRMS analysis. Type of series: ADME, organism-based. Particulars: in vivo. The gist of the method: as §1

With `C[C@]1(CO)[C@H]2CC[C@@]3(CO3)[C@@H](/C=C/c3ccc(-c4cccc(F)c4)cn3)[C@]2(C)CC[C@H]1O`, the Drug metabolism result with Plasma [1], with Plasma [2], in the series on Plasma [3], with Plasma [4], in the series with Plasma [5] and in the series with Plasma [7] was “Metabolite_Detected” throughout. For the same compound, the Stability entry with Plasma [6] is recorded as “Unstable”. Also, the IC50 in [8] was found to be 9.1 µM.

With `COC(=O)[C@]1(C)[C@H](O)CC[C@@]2(C)[C@H](/C=C/c3ccc(-c4cccc(F)c4)cn3)[C@@]3(CC[C@@H]21)CO3`, the Drug metabolism result in the series with Plasma [9], in the series with Plasma [10], with Plasma [12], with Plasma [13] and in the series on Plasma [5] was “Metabolite_Detected” in each case. In series [11], the area under the curve AUC(0-inf) worked out at 269 ng·h/mL. Besides, in the series on Rattus norvegicus, the AUC came to 8.4127 µg·h/mL. Besides, the Stability result in the series with Plasma [6] was “Unstable”. Also, the half-maximal inhibitory concentration (IC50) in series [8] worked out at 7 µM.
